biological target: T1, D(2) dopamine receptor (Homo sapiens, UniProt P14416); test: Displacement of [3H]Spiperone from human dopamine D2 long receptor; settings: not given
Summary of the method: (§1)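 Membranes from CHO cells stably expressing the human receptor, at 5-20 μg protein/assay tube, were competed against [3H]spiperone at 0.1-0.4 nM final. […] IC50 came from sigmoid nonlinear regression.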

T1 sequence (P14416 whole entry): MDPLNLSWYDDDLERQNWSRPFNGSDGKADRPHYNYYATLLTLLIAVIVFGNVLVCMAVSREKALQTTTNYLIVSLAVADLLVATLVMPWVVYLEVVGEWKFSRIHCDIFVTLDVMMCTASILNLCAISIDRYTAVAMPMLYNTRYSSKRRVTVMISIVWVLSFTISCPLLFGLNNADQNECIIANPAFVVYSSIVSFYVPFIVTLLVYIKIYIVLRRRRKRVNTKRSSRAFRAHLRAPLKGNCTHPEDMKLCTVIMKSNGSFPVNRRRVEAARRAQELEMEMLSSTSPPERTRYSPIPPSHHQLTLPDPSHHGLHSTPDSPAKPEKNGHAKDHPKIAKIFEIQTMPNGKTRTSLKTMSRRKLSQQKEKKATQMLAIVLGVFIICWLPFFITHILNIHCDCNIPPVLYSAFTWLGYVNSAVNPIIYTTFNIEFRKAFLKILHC

| Compound | Ki [µM] |
| --- | --- |
| Cc1ccc(CNCC2(F)CCN(C(=O)c3ccc(F)c(Cl)c3)CC2)nc1 [BEFIRADOL] | 15 |
| Cc1ccc(CNCC2(F)CCN(C(=O)c3csc4ccccc34)CC2)nc1 | 20 |
| Cc1ccc(CNCC2(F)CCN(C(=O)c3cc(Br)cs3)CC2)nc1 | 73 |
| Cc1ccc(CNCC2(F)CCN(C(=O)c3coc4ccccc34)CC2)nc1 | 27 |

biological target: 5-hydroxytryptamine receptor 2A (Sus scrofa, UniProt P50129); test: Displacement of [3H]Ketanserin from 5-HT2 receptor in pig cortex membranes; assay type: cell membranes; settings: not given
Sequence (P50129 whole entry): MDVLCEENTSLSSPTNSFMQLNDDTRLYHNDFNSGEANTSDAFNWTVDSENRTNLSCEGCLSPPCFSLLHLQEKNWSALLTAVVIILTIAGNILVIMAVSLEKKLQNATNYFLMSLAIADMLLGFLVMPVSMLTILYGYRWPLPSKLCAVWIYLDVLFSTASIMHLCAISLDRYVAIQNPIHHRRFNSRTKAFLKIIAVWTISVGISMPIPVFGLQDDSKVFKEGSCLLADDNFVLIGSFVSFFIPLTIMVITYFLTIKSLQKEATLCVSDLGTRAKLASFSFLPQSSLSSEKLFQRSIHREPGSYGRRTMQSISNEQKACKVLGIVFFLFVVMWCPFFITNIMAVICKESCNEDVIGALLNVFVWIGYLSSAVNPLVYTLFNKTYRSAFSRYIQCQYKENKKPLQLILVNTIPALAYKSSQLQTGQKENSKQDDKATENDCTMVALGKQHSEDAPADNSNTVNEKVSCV

| Compound | Ki [µM] |
| --- | --- |
| Cc1ccc(CNCC2(F)CCN(C(=O)c3ccc(F)c(Cl)c3)CC2)nc1 [BEFIRADOL] | 23 |
| Cc1ccc(CNCC2(F)CCN(C(=O)c3csc4ccccc34)CC2)nc1 | 22 |
| Cc1ccc(CNCC2(F)CCN(C(=O)c3cc(Br)cs3)CC2)nc1 | 18 |
| Cc1ccc(CNCC2(F)CCN(C(=O)c3coc4ccccc34)CC2)nc1 | 53 |

biological target: not listed separately; test: Displacement of [3H]WAY-100635 from 5-HT1A receptor in pig cortex membranes; assay type: cell membranes, Sus scrofa; settings: not given

| Compound | Ki [nM] |
| --- | --- |
| Cc1ccc(CNCC2(F)CCN(C(=O)c3cccs3)CC2)nc1 | 27 |
| Cc1ccc(CNCC2(F)CCN(C(=O)c3ccc(F)c(Cl)c3)CC2)nc1 [BEFIRADOL] | 1.1 |
| Cc1ccc(CNCC2(F)CCN(C(=O)c3csc4ccccc34)CC2)nc1 | 2.7 |
| Cc1ccc(CNCC2(F)CCN(C(=O)c3sccc3Cl)CC2)nc1 | 25 |
| Cc1ccc(CNCC2(F)CCN(C(=O)c3scc4c3CCCC4)CC2)nc1 | 20 |
| Cc1ccc(CNCC2(F)CCN(C(=O)c3cc(Br)cs3)CC2)nc1 | 6.2 |
| Cc1ccc(CNCC2(F)CCN(C(=O)c3cc4ccccc4[te]3)CC2)nc1 | 51 |
| Cc1ccc(CNCC2(F)CCN(C(=O)c3sc4sccc4c3Cl)CC2)nc1 | 25 |
| Cc1ccc(CNCC2(F)CCN(C(=O)c3coc4ccccc34)CC2)nc1 | 4.2 |
| Cc1ccc(CNCC2(F)CCN(C(=O)c3ccsc3)CC2)nc1 | 27 |
| COc1c(C(=O)N2CCC(F)(CNCc3ccc(C)cn3)CC2)csc1Br | 17 |
| Cc1ccc(CNCC2(F)CCN(C(=O)c3ccco3)CC2)nc1 | 62 |
| COc1c(C(=O)N2CCC(F)(CNCc3ccc(C)cn3)CC2)csc1Cl | 18 |
| COc1cscc1C(=O)N1CCC(F)(CNCc2ccc(C)cn2)CC1 | 56 |
| Cc1ccc(CNCC2(F)CCN(C(=O)c3sccc3C)CC2)nc1 | 26 |

biological target: not listed separately; test: Displacement of [3H]Prazosin from adrenergic alpha1 receptor in pig cortex membranes; assay type: cell membranes, Sus scrofa; settings: not given

| Compound | Ki [nM] |
| --- | --- |
| Cc1ccc(CNCC2(F)CCN(C(=O)c3ccc(F)c(Cl)c3)CC2)nc1 [BEFIRADOL] | 4500 |
| Cc1ccc(CNCC2(F)CCN(C(=O)c3csc4ccccc34)CC2)nc1 | 2000 |
| Cc1ccc(CNCC2(F)CCN(C(=O)c3cc(Br)cs3)CC2)nc1 | 2300 |
| Cc1ccc(CNCC2(F)CCN(C(=O)c3coc4ccccc34)CC2)nc1 | 2800 |

biological target: not listed separately; test: Displacement of [3H]RX821002 from adrenergic alpha2 receptor in pig cortex membranes; settings: not given

| Compound | Ki [µM] |
| --- | --- |
| Cc1ccc(CNCC2(F)CCN(C(=O)c3ccc(F)c(Cl)c3)CC2)nc1 [BEFIRADOL] | 3.7 |
| Cc1ccc(CNCC2(F)CCN(C(=O)c3csc4ccccc34)CC2)nc1 | 1.7 |
| Cc1ccc(CNCC2(F)CCN(C(=O)c3cc(Br)cs3)CC2)nc1 | 3.5 |
| Cc1ccc(CNCC2(F)CCN(C(=O)c3coc4ccccc34)CC2)nc1 | 2.8 |

biological target: T1, D(2) dopamine receptor; test: Displacement of [3H]Spiperone from human dopamine D2 short receptor; settings: not given; summary of the method: as §1

| Compound | Ki [µM] |
| --- | --- |
| Cc1ccc(CNCC2(F)CCN(C(=O)c3ccc(F)c(Cl)c3)CC2)nc1 [BEFIRADOL] | 46 |
| Cc1ccc(CNCC2(F)CCN(C(=O)c3csc4ccccc34)CC2)nc1 | 54 |
| Cc1ccc(CNCC2(F)CCN(C(=O)c3cc(Br)cs3)CC2)nc1 | 100 |
| Cc1ccc(CNCC2(F)CCN(C(=O)c3coc4ccccc34)CC2)nc1 | 28 |

biological target: D(1A) dopamine receptor (Sus scrofa, UniProt P50130); test: Displacement of [3H]SCH23390 from dopamine D1 receptor in pig striatal membranes; settings: not given
Sequence (P50130 whole entry): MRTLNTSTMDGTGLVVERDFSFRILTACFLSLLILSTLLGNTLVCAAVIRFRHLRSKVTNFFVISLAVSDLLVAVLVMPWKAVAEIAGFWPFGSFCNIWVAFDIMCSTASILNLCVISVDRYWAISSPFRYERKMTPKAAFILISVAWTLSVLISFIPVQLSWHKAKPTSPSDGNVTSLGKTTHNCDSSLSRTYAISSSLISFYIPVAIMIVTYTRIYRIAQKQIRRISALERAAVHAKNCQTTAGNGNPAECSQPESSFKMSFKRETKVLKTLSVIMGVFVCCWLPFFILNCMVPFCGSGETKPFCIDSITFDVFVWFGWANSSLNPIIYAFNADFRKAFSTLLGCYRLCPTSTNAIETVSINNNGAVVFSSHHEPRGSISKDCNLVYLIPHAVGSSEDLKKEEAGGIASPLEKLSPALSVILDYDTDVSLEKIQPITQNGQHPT

| Compound | Ki [µM] |
| --- | --- |
| Cc1ccc(CNCC2(F)CCN(C(=O)c3ccc(F)c(Cl)c3)CC2)nc1 [BEFIRADOL] | 26 |
| Cc1ccc(CNCC2(F)CCN(C(=O)c3csc4ccccc34)CC2)nc1 | 45 |
| Cc1ccc(CNCC2(F)CCN(C(=O)c3cc(Br)cs3)CC2)nc1 | 34 |
| Cc1ccc(CNCC2(F)CCN(C(=O)c3coc4ccccc34)CC2)nc1 | 48 |

biological target: not listed separately; test: Displacement of [3H]8-OH-DPAT from 5-HT1A receptor in pig cortex membranes; assay type: cell membranes, Sus scrofa; settings: not given

| Compound | Ki [nM] |
| --- | --- |
| Cc1ccc(CNCC2(F)CCN(C(=O)c3ccc(F)c(Cl)c3)CC2)nc1 [BEFIRADOL] | 0.33 |
| Cc1ccc(CNCC2(F)CCN(C(=O)c3csc4ccccc34)CC2)nc1 | 0.86 |
| Cc1ccc(CNCC2(F)CCN(C(=O)c3cc(Br)cs3)CC2)nc1 | 1.8 |
| Cc1ccc(CNCC2(F)CCN(C(=O)c3coc4ccccc34)CC2)nc1 | 1.1 |

biological target: D(3) dopamine receptor (Homo sapiens, UniProt P35462); test: Displacement of [3H]Spiperone from human dopamine D3 receptor; settings: not given; summary of the method: as §1
Sequence (P35462 whole entry): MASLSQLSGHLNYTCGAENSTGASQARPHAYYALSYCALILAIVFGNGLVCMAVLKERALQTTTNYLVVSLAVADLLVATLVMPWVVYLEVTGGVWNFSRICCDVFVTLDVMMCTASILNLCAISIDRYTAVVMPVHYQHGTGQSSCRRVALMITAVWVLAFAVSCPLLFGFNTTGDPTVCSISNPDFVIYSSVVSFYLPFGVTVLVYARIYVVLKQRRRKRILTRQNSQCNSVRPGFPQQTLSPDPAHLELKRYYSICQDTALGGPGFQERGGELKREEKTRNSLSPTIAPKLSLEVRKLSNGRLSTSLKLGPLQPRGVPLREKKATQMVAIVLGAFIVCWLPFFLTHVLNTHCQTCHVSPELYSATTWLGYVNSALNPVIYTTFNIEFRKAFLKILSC

| Compound | Ki [µM] |
| --- | --- |
| Cc1ccc(CNCC2(F)CCN(C(=O)c3ccc(F)c(Cl)c3)CC2)nc1 [BEFIRADOL] | 10 |
| Cc1ccc(CNCC2(F)CCN(C(=O)c3csc4ccccc34)CC2)nc1 | 8.7 |
| Cc1ccc(CNCC2(F)CCN(C(=O)c3cc(Br)cs3)CC2)nc1 | 19 |
| Cc1ccc(CNCC2(F)CCN(C(=O)c3coc4ccccc34)CC2)nc1 | 12 |

tested on: Mus musculus; test: Antinociceptive activity against formalin-induced inflammatory pain in mouse assessed as reduction of paw licking at 1 mg/kg, ip; assay type: functional; parameters: scale not given: the % may be the effect or the level left; settings: route intraperitoneal

| Compound | Activity [%] |
| --- | --- |
| Cc1ccc(CNCC2(F)CCN(C(=O)c3cccs3)CC2)nc1 | 45 |
| Cc1ccc(CNCC2(F)CCN(C(=O)c3ccco3)CC2)nc1 | 35 |

biological target: T2, D(4) dopamine receptor (Homo sapiens, UniProt P21917); test: Displacement of [3H]Spiperone from human dopamine D4.4 receptor; settings: not given; summary of the method: as §1
T2 sequence (P21917 whole entry): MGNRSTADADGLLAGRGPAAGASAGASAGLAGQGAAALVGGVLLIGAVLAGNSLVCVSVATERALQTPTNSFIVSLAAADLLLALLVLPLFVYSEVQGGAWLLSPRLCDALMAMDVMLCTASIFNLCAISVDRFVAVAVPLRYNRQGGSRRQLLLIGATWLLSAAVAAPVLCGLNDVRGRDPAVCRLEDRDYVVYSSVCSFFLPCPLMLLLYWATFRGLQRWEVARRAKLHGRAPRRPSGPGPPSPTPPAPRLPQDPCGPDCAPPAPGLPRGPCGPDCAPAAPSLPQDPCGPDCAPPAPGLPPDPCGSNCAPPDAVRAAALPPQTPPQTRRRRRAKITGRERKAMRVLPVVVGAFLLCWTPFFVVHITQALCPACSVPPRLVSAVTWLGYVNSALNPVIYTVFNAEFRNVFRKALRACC

| Compound | Ki [nM] |
| --- | --- |
| Cc1ccc(CNCC2(F)CCN(C(=O)c3ccc(F)c(Cl)c3)CC2)nc1 [BEFIRADOL] | 2000 |
| Cc1ccc(CNCC2(F)CCN(C(=O)c3csc4ccccc34)CC2)nc1 | 460 |
| Cc1ccc(CNCC2(F)CCN(C(=O)c3cc(Br)cs3)CC2)nc1 | 2000 |
| Cc1ccc(CNCC2(F)CCN(C(=O)c3coc4ccccc34)CC2)nc1 | 590 |

biological target: T3, 5-hydroxytryptamine receptor 1A (Homo sapiens, UniProt P08908); test: Intrinsic activity at human 5-HT1A receptor expressed in CHO cells assessed as increase of serotonin-induced [35S]GTPgammaS binding; assay type: functional, cell-based; settings: not given
T3 sequence (P08908 whole entry): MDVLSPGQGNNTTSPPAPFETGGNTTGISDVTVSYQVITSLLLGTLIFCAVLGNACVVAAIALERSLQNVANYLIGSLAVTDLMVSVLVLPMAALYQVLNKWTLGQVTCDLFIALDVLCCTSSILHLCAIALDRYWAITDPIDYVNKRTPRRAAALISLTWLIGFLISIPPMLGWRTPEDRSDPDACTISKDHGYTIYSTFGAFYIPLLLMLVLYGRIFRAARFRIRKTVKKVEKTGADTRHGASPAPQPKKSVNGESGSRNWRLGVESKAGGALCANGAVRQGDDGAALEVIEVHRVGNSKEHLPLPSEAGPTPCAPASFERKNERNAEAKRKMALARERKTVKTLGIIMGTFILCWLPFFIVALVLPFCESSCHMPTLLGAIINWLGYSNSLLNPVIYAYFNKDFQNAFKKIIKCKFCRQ
Summary of the method: (§2)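 Membranes from CHO cells stably expressing human 5-HT1A were incubated with 0.1 nM [35S]GTPγS and test compound at eight concentrations (0.01-10000 nM), in hexaduplicate. Values come from a mean curve of four experiments. Emax is expressed relative to the maximal serotonin effect.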

| Compound | EC50 [nM] |
| --- | --- |
| Cc1ccc(CNCC2(F)CCN(C(=O)c3cccs3)CC2)nc1 | 18 |
| Cc1ccc(CNCC2(F)CCN(C(=O)c3csc4ccccc34)CC2)nc1 | 10 |
| Cc1ccc(CNCC2(F)CCN(C(=O)c3sccc3Cl)CC2)nc1 | 30 |
| Cc1ccc(CNCC2(F)CCN(C(=O)c3scc4c3CCCC4)CC2)nc1 | 86 |
| Cc1ccc(CNCC2(F)CCN(C(=O)c3cc(Br)cs3)CC2)nc1 | 17 |
| Cc1ccc(CNCC2(F)CCN(C(=O)c3cc4ccccc4[te]3)CC2)nc1 | 36 |
| Cc1ccc(CNCC2(F)CCN(C(=O)c3sc4sccc4c3Cl)CC2)nc1 | 59 |
| Cc1ccc(CNCC2(F)CCN(C(=O)c3coc4ccccc34)CC2)nc1 | 16 |
| Cc1ccc(CNCC2(F)CCN(C(=O)c3ccsc3)CC2)nc1 | 12 |
| COc1c(C(=O)N2CCC(F)(CNCc3ccc(C)cn3)CC2)csc1Br | 62 |
| Cc1ccc(CNCC2(F)CCN(C(=O)c3ccco3)CC2)nc1 | 15 |
| COc1c(C(=O)N2CCC(F)(CNCc3ccc(C)cn3)CC2)csc1Cl | 50 |
| COc1cscc1C(=O)N1CCC(F)(CNCc2ccc(C)cn2)CC1 | 99 |
| Cc1ccc(CNCC2(F)CCN(C(=O)c3sccc3C)CC2)nc1 | 35 |

biological target: T4, 5-hydroxytryptamine receptor 1A (Homo sapiens) (UniProt P08908); test: Intrinsic activity at human 5-HT1A receptor expressed in CHO cells assessed as increase of serotonin-induced [35S]GTPgammaS binding relative to serotonin; assay type: functional, cell-based; settings: not given; summary of the method: as §2
T4 sequence (whole entry): T3 sequence (P08908 whole entry)

| Compound | Emax [%] |
| --- | --- |
| Cc1ccc(CNCC2(F)CCN(C(=O)c3cccs3)CC2)nc1 | 91 |
| Cc1ccc(CNCC2(F)CCN(C(=O)c3csc4ccccc34)CC2)nc1 | 124 |
| Cc1ccc(CNCC2(F)CCN(C(=O)c3sccc3Cl)CC2)nc1 | 99 |
| Cc1ccc(CNCC2(F)CCN(C(=O)c3scc4c3CCCC4)CC2)nc1 | 104 |
| Cc1ccc(CNCC2(F)CCN(C(=O)c3cc(Br)cs3)CC2)nc1 | 116 |
| Cc1ccc(CNCC2(F)CCN(C(=O)c3cc4ccccc4[te]3)CC2)nc1 | 46 |
| Cc1ccc(CNCC2(F)CCN(C(=O)c3sc4sccc4c3Cl)CC2)nc1 | 97 |
| Cc1ccc(CNCC2(F)CCN(C(=O)c3coc4ccccc34)CC2)nc1 | 101 |
| Cc1ccc(CNCC2(F)CCN(C(=O)c3ccsc3)CC2)nc1 | 95 |
| COc1c(C(=O)N2CCC(F)(CNCc3ccc(C)cn3)CC2)csc1Br | 95 |
| Cc1ccc(CNCC2(F)CCN(C(=O)c3ccco3)CC2)nc1 | 81 |
| COc1c(C(=O)N2CCC(F)(CNCc3ccc(C)cn3)CC2)csc1Cl | 102 |
| COc1cscc1C(=O)N1CCC(F)(CNCc2ccc(C)cn2)CC1 | 93 |
| Cc1ccc(CNCC2(F)CCN(C(=O)c3sccc3C)CC2)nc1 | 96 |
